This note sets out measurements from ChEMBL document CHEMBL2390903, “Anti-tubercular agents. Part 7: a new class of diarylpyrrole-oxazolidinone conjugates as antimycobacterial agents” (Eur J Med Chem, 2013).

The term MIC denotes the smallest concentration in the dilution series that meets the test's criterion for growth inhibition. By IC50 is commonly meant the concentration at which inhibition is half-maximal.

The structures appear in SMILES notation. Converted amounts (≈) assume the structure as drawn.

Data set [1] relates to Bacillus subtilis. As to the kind of experiment: Antibacterial activity against Bacillus subtilis MTCC 121 assessed as growth inhibition at 20 mg/mL after 24 hrs. It counts as functional. As to conditions: MTCC 121, 24 h, read-out: IZ.
Data set [2] concerns Staphylococcus. Kind of data set: Antibacterial activity against 16-membered ring macrolide- lincosamide-streptogramin B-resistant Staphylococcus MTCC 2940 assessed as growth inhibition at 20 mg/mL after 24 hrs. As to conditions: MTCC 2940, 24 h, read-out: IZ. It counts as functional.
Data set [3] has as its system Bacillus subtilis. As to the kind of experiment: Antibacterial activity against Bacillus subtilis MTCC 121 assessed as growth inhibition after 24 hrs by agar dilution method. The format is functional. As to conditions: MTCC 121, 24 h. (In agar dilution the substance is mixed into plates at graded concentrations.)
Data set [4] relates to Micrococcus luteus. As to the kind of experiment: Antibacterial activity against Micrococcus luteus MTCC 2470 assessed as growth inhibition after 24 hrs by agar dilution method. It counts as functional. As to conditions: MTCC 2470, 24 h.
In data set [5] the test system is Staphylococcus. Kind of data set: Antibacterial activity against 16-membered ring macrolide- lincosamide-streptogramin B-resistant Staphylococcus MTCC 2940 assessed as growth inhibition after 24 hrs by agar dilution method. As to conditions: MTCC 2940, 24 h. The format is functional.
The subject of data set [6] is Staphylococcus aureus. Kind of data set: Antibacterial activity against Staphylococcus aureus MTCC 96 assessed as growth inhibition after 24 hrs by agar dilution method. The format is functional. As to conditions: MTCC 96, 24 h.
For data set [7], the system named is Mycobacterium tuberculosis. As to the kind of experiment: Antitubercular activity against Mycobacterium tuberculosis XDR-1 assessed as growth inhibition after 2 to 3 weeks by broth microdilution method. It counts as functional. Put shortly: (§1)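 Primary screen of all compounds against H37Rv at a single concentration in triplicate by microplate dilution. Actives then went to MIC determination by broth microdilution against H37Rv, rifampicin-resistant and XDR-1 isolates. Plates incubated 2–3 weeks at 37 °C in a CO2 incubator. MIC read visually as absence of growth turbidity. Rifampicin and linezolid served as reference drugs.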
(Dilution methods test growth across graded concentrations, often in twofold steps.)

Data set [8] relates to Mycobacterium tuberculosis. As to the kind of experiment: Antitubercular activity against Mycobacterium tuberculosis H37Rv assessed as growth inhibition after 2 to 3 weeks by broth microdilution method. It counts as functional. The method, boiled down:
as §1

The test system of data set [9] is Bacillus subtilis. As to the kind of experiment: Antibacterial activity against Bacillus subtilis MTCC 121 assessed as growth inhibition at 20 ug/mL after 24 hrs. The format is functional. Conditions: MTCC 121, 24 h, read-out: IZ.
The test system of data set [10] is Micrococcus luteus. Kind of data set: Antibacterial activity against Micrococcus luteus MTCC 2470 assessed as growth inhibition at 20 ug/mL after 24 hrs. It counts as functional. As to conditions: MTCC 2470, 24 h, read-out: IZ.
Data set [11] has as its system Staphylococcus. As to the kind of experiment: Antibacterial activity against 16-membered ring macrolide- lincosamide-streptogramin B-resistant Staphylococcus MTCC 2940 assessed as growth inhibition at 20 ug/mL after 24 hrs. It counts as functional. As to conditions: MTCC 2940, 24 h, read-out: IZ.
For data set [12], the system named is Staphylococcus aureus. As to the kind of experiment: Antibacterial activity against Staphylococcus aureus MTCC 96 assessed as growth inhibition at 20 ug/mL after 24 hrs. It counts as functional. Conditions: MTCC 96, 24 h, read-out: IZ.
For the next data set, the system named is Pseudomonas aeruginosa. Kind of data set: Antibacterial activity against Pseudomonas aeruginosa MTCC 2453 assessed as growth inhibition after 24 hrs by agar dilution method. As to conditions: MTCC 2453, 24 h. The format is functional.
Another data set has as its system Escherichia coli. Kind of data set: Antibacterial activity against Escherichia coli MTCC 739 assessed as growth inhibition after 24 hrs by agar dilution method. The format is functional. As to conditions: MTCC 739, 24 h.
Data set [13] can be described thus: Cytotoxicity against mouse J744 cells assessed as growth inhibition after 24 hrs by MTT assay. The format is cell-based. As to conditions: J744, 24 h. The method, boiled down:
(§2)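 Mouse J-774 macrophages exposed to test material (40) in RPMI with 10% FCS for 24 h at 37 °C under CO2. MTT then added with a further 3 h incubation. Formazan absorbance read at […]. Percent cytotoxicity calculated relative to untreated cells.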
(Tetrazolium assays rely on reduction of a dye to a coloured formazan, in cell work by metabolically active cells.)

A short description of data set [14]: Selectivity index, ratio of IC50 for mouse J744 cells to MIC for Mycobacterium tuberculosis H37Rv. It counts as functional.
A short description of data set [15]: Cytotoxicity against mouse J744 cells assessed as growth inhibition at 40 ug/mL after 24 hrs by MTT assay relative to control. It counts as cell-based. Conditions: read-out: GI. The method, boiled down: as §2

As to `CC(=O)NC[C@H]1CN(c2ccc(N3CCOCC3)c(F)c2)C(=O)O1` [LINEZOLID], the zone of inhibition at 20000 µg/mL with Bacillus subtilis [1] amounted to 20 mm; in the data set with Staphylococcus [2], 18 mm. For the same compound, the MIC with Bacillus subtilis [3] was determined as 0.5 µg/mL (≈ 1.48 µM); with Micrococcus luteus [4], 1 µg/mL (≈ 2.96 µM); in the data set on Staphylococcus [5], 0.5 µg/mL (≈ 1.48 µM); in the data set with Staphylococcus aureus [6], 1.5 µg/mL (≈ 4.45 µM); in data set [7] it was 4 µg/mL (≈ 11.9 µM); in [8], 1 µg/mL (≈ 2.96 µM).
In the case of `Cc1c(CN2CCN(c3ccc(N4C[C@H](Cn5cc(-c6ccccn6)nn5)OC4=O)cc3F)CC2)cc(-c2ccc(F)cc2F)n1-c1ccc(F)cc1`, the zone of inhibition at 20 µg/mL stood at 24 mm in the data set with Bacillus subtilis [9], 36 mm in the data set on Micrococcus luteus [10], 40 mm in the data set with Staphylococcus [11] and 39 mm in the data set with Staphylococcus aureus [12]. The MIC with Pseudomonas aeruginosa is over 40 µg/mL; in the data set on Bacillus subtilis [3], 1 µg/mL (≈ 1.38 µM); in the data set on Escherichia coli it was over 40 µg/mL; in the data set with Micrococcus luteus [4], 3 µg/mL (≈ 4.15 µM); in the data set with Staphylococcus [5] it was 6 µg/mL (≈ 8.3 µM); in the data set with Staphylococcus aureus [6], 0.5 µg/mL (≈ 0.692 µM). Moreover, the MIC in [7] worked out at 16 µg/mL (≈ 22.1 µM); in data set [8], 4 µg/mL (≈ 5.53 µM). Also, the IC50 in data set [13] is over 40 µM. The “Selectivity Index” value in data set [14] is reported as over 10. The inhibition at 24 h, 40 ug/mL in data set [15] turned out to be 31.9%.
In the case of `CC(=O)NC[C@H]1CN(c2ccc(N3CCN(Cc4cc(-c5ccc(C(C)C)cc5)n(-c5ccc(F)cc5F)c4C)CC3)c(F)c2)C(=O)O1`, the zone of inhibition at 20 µg/mL with Bacillus subtilis [9] was 12 mm; in the data set with Micrococcus luteus [10], 18 mm; in the data set with Staphylococcus [11], 15 mm; with Staphylococcus aureus [12], 16 mm. Also, the MIC was over 40 µg/mL in the data set on Pseudomonas aeruginosa; 1.5 µg/mL (≈ 2.27 µM) in the data set with Bacillus subtilis [3]; over 40 µg/mL in the data set on Escherichia coli; 3 µg/mL (≈ 4.55 µM) in the data set on Micrococcus luteus [4]; 6 µg/mL (≈ 9.09 µM) in the data set with Staphylococcus [5]; 2 µg/mL (≈ 3.03 µM) in the data set with Staphylococcus aureus [6]. The figures for the MIC in data set [7] and in data set [8] were 16 µg/mL (≈ 24.3 µM) and 4 µg/mL (≈ 6.06 µM), respectively. Besides, the IC50 in data set [13] was over 40 µM. In addition, the “Selectivity Index” value in data set [14] is over 10. Also, the inhibition at 24 h, 40 ug/mL in data set [15] turned out to be 40.2%.
